In the array DNA melting data of Ke et al. (doi:10.1101/2024.01.08.574731):

Experiments:
[1] = folding enthalpy; higher = less favourable; fluorescence melt of hairpins on a sequencing array, two-state fit; details: sodium 0.088 M
Procedure, shortened: (§1)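 Two-state fits, bootstrapped, provided melting temperature and folding enthalpy from Cy3 fluorescence normalised to pre-quench Cy3 and to control constructs. Library hairpins with annealed Cy3 and quencher oligos were imaged on a sequenced MiSeq flow cell in 50 mM Na-HEPES pH 8.0, 25 mM NaCl, at 2.5 °C intervals up to 60 °C. Four replicates were combined with inverse-variance weighting. A 9.35 °C upward shift was applied to fitted temperatures to match UV melts.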

[2] = melting temperature; fluorescence melt of hairpins on a sequencing array, two-state fit, raised by 9.35 °C to match UV melts; details: sodium 0.088 M
Procedure, shortened: as §1

| Sequence | folding enthalpy [1] | Tm [2] |
| --- | --- | --- |
| GTGGGGGGAAACCCCCGC (.(((((....))))).) | -19.4 kcal/mol | 60 °C |
| GGGCTCGGAAACGGGCCC ((((.((....)).)))) | -43.6 kcal/mol | 66.9 °C |
| GGGTTAGGAAACTAATCC ((.((((....)))).)) | -35.1 kcal/mol | 42.7 °C |
| GGCGCTCGAAAGAGGCC (((.(((....)))))) | -40.1 kcal/mol | 57.5 °C |
| GCATACGAAAGTACATGC ((((((....)))..))) | -26.9 kcal/mol | 38.9 °C |
| GATCACCCCGTGATC ((((((...)))))) | -43.2 kcal/mol | 57.5 °C |
| GCCGACGCGAAAGCGGGC (((..(((....)))))) | -18.1 kcal/mol | 65.9 °C |
| GACAATCCGAAAGGAGTC (((..(((....)))))) | -17.2 kcal/mol | 32.7 °C |
| GCCCCTCCGAAAGGAGGC (((..(((....)))))) | -5.85 kcal/mol | 39.8 °C |
| GGAAGTGGAAACACTTTC (.(((((....))))).) | -26.6 kcal/mol | 45.2 °C |
| GTGTTGCGAAAGCACCAC (((.(((....))).))) | -30.7 kcal/mol | 51.2 °C |
| GTTCTCGAAAGAGGTAAC ((((((....)))..))) | -8.25 kcal/mol | 22.7 °C |
| GGGCTCGAAAGAGGACCC ((((((....)))..))) | -20.9 kcal/mol | 49.5 °C |
| GATGTCGGAAACAACATC (((((.(....).))))) | -28.9 kcal/mol | 35.7 °C |
| GCCCGGGCGAAAGCCGGC (((..(((....)))))) | -12.5 kcal/mol | 59.5 °C |
| GATCAGCTGCCTGATC ((((((....)))))) | -27.5 kcal/mol | 50.5 °C |
| GTGGAGGGAAACCCCCAC ((((.((....)).)))) | -30.6 kcal/mol | 48.8 °C |
| GCTGCCCGAAAGGGAGC (((.(((....)))))) | -23 kcal/mol | 57.1 °C |
| GCCTAAGGAAACCTAGGC (((((.(....).))))) | -39.3 kcal/mol | 44.9 °C |
| GAGAAGGGAAACTTTCTC (((((.(....).))))) | -22.7 kcal/mol | 31.8 °C |
| GATCAAAGCTTTGATC ((((((....)))))) | -57.4 kcal/mol | 50.8 °C |
| CGCCCGGAAACGGTGGCG ((((((....)))..))) | -28.6 kcal/mol | 54.9 °C |
| GTGGTAGGAAACTACTGC (..((((....))))..) | -18.2 kcal/mol | 36.1 °C |

| Sequence | folding enthalpy [1] | Tm [2] |
| --- | --- | --- |
| GTACATGAAAATGTAC ((((((....)))))) | -33.9 kcal/mol | 51.2 °C |
| GTGTTCGGAAACGAACGC (.(((((....))))).) | -30.3 kcal/mol | 59.6 °C |
| GGCATCGGAAACAACGCC (((.(.(....).).))) | -9.26 kcal/mol | 27.4 °C |
| GACCCCGAAAGGGTAGTC ((((((....)))..))) | -15 kcal/mol | 44.4 °C |
| GTACCCGAAAGGGTATAC ((((((....)))..))) | -10.4 kcal/mol | 49.4 °C |
| GCGTGTCGAAAGACTCGC (((.(((....))).))) | -45.2 kcal/mol | 63.9 °C |
| GATAGCGGAAACGCTGTC ((.((((....)))).)) | -25 kcal/mol | 52.2 °C |
| GAGGAGGGAAACCTCCTC (((((((....))))))) | -33.4 kcal/mol | 65.3 °C |
| GATCCGAAGGCGGATC ((((((....)))))) | -28.4 kcal/mol | 52.3 °C |
| GCTTTGGGAAACCGAAGC ((((.((....)).)))) | -39.5 kcal/mol | 52.5 °C |
| GGTGTCCGAAAGGAGACC (((.(((....))).))) | -42.9 kcal/mol | 58.3 °C |
| GGCTGTGGAAACACGGCC (((.(((....))).))) | -46.6 kcal/mol | 60.8 °C |
| GTCTGCGAAAGCAGGAC ((((((....))).))) | -11.4 kcal/mol | 57.8 °C |
| GCAAGGCGAAAGCATCGC ((.(.((....)).).)) | -14.4 kcal/mol | 37.3 °C |
| GTGATGGGAAACCACCAC (((.(((....))).))) | -29.7 kcal/mol | 42.3 °C |
| GTCCCCGAAAGGGTAGAC ((((((....)))..))) | -16.1 kcal/mol | 40.6 °C |
| GGCAACGAAAGTTGCGCC ((((((....)))..))) | -7.94 kcal/mol | 59.2 °C |
| GCAGTGACGAAAGTCTGC (((..(((....)))))) | -23.8 kcal/mol | 48 °C |
| GTCTGTGGAAACACAAAC ((.((((....)))).)) | -12.3 kcal/mol | 28.1 °C |
| CGGCCGGAAACGGACCCG ((((((....)))..))) | -12.1 kcal/mol | 38.8 °C |
| GTGTTCGAAAGAACCCAC ((((((....)))..))) | -11.7 kcal/mol | 33.1 °C |
| GCGTAGCGAAAGCCAAGC ((.(.((....)).).)) | -8.12 kcal/mol | 39.9 °C |
| CGGACGGAAACGTAGCCG ((((((....)))..))) | -23.6 kcal/mol | 33.4 °C |
